Source: PubChem (Sanford-Burnham Center for Chemical Genomics)
This is a sample that favours compounds with a hit; in the whole collection about 0.79% have one here.
hIAP activ: human IAP activators, primary screen, biochemical, luminescence, uHTS | Intestinal-type alkaline phosphatase (Homo sapiens), P09923 | purified human IAP, CDP-Star luminescence, 30 min; active compounds read high; 1 = vehicle-only enzyme, 0 = enzyme-free background | activation factor at 10 µM | 330,000 compounds, 0.16% hits;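 active = activation factor of the enzyme at least 2-fold when tested at 20 µM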
Target sequence (P09923 whole entry, looked up): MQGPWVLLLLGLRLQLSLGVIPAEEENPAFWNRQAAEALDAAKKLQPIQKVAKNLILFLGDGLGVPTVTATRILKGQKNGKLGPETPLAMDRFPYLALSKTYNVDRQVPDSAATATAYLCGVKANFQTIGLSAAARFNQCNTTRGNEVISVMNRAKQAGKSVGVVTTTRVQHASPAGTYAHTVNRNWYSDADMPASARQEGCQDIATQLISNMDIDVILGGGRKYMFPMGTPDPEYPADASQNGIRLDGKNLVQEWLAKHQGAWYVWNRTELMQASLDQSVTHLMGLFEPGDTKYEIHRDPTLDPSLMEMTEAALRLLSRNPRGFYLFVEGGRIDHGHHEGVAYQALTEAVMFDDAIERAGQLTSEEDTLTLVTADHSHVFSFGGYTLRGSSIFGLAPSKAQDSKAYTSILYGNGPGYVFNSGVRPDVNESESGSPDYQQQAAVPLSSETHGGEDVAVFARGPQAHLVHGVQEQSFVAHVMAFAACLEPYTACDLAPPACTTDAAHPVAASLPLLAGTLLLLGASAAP
hIAP block: human IAP inhibitors, primary screen, biochemical, luminescence, uHTS; 330,000 compounds, 0.12% hits; Intestinal-type alkaline phosphatase (Homo sapiens), P09923; inhibition, % at 10 µM; purified IAP, CDP-Star luminescence, 30 min;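 active = inhibition reaching a set limit with compound at 10 µM in the primary screen, cut at about 35% in these data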;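 note: plate controls were DMSO wells with enzyme for no effect and no-enzyme buffer wells for full effect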
bIAP inhibitor: bovine intestinal alkaline phosphatase inhibitors, primary screen, selectivity assay for TNAP inhibitor project, biochemical, bovine IAP, CDP-star luminescence | purified bovine IAP, 30 min | inhibition, % at 20 µM | 190,000 tested, under 10 active | AID 1019, 2008;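 active = over 50% inhibition of intestinal alkaline phosphatase at 20 µM in the single-dose screen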
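test system = bovine IAP enzyme | medium = DEA buffer 100 mM, pH 9.8, with MgCl2 1.0 mM, ZnCl2 0.02 mM | detection = luminescence | dosing = single compound dose of 20 µM, 2% DMSO final | incubation = 30 min reaction at room temperature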
bIAP act: bovine intestinal alkaline phosphatase activators, primary screen, biochemical, bovine IAP, CDP-star luminescence. alkaline phosphatase, intestinal [Bos taurus]. purified bovine IAP, 30 min; active compounds read high; fold of DMSO-control signal, blank-subtracted. activation factor at 20 µM. 200,000 compounds, 0.17% hits. AID 1016, 2008;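 active = activation factor of 2 or more at 20 µM, a signal rise over negative controls twice the positive control's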
mIAP inh: inhibitors of mouse IAP, primary screen, biochemical, luminescence, uHTS; intestinal alkaline phosphatase [Mus musculus]; purified mouse IAP, CDP-Star luminescence, 30 min; inhibition, % at 10 µM; 330,000 compounds, 0.2% hits; AID 2806, 2010;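 active = inhibition of at least 40% at 10 µM in the primary screen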;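 note: plate controls were DMSO with enzyme for no effect and no enzyme wells for full effect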
mIAP activ: activators of mouse IAP, primary screen, biochemical, luminescence, uHTS. activation factor at 10 µM. AID 2805, 2010. 330,000 compounds, 0.24% hits. muIAP, CDP-Star luminescence, 30 min; active compounds read high; 1 = vehicle-only enzyme signal, 0 = enzyme-free wells;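 active = activation factor of at least 2 at 20 µM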
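Assay system: mouse IAP enzyme; reagent: chemiluminescent substrate CDP-Star; dosing: test compounds delivered from DMSO solution; schedule: 30 min at room temperature; measured by: luminescence from enzymatic CDP-Star hydrolysis; controls: DMSO-only wells and no-enzyme negative control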
hIAP act confirm: human IAP activators, confirmation, biochemical, luminescence, single concentration, uHTS hits; shares compounds with hIAP activ; purified IAP, CDP-Star luminescence, 30 min; active compounds read low; activation (%Activity, negative = activation), % at 8.3 µM; 880 compounds, 10% hits; AID 434926, 2010;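 active = at least twofold enzyme activation in any of six single-dose repeats, which the averaged readout prints as negative percent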
mIAP inh confirm: inhibitors of mouse IAP, confirmation, biochemical, luminescence, single concentration. shares compounds with mIAP inh. purified mouse IAP, CDP-Star luminescence, 30 min. inhibition, % at 10 µM. 11,000 compounds, 4.7% hits;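 active = inhibition of at least 40% at 10 µM in either of the two replicates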;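 note: plate controls were DMSO wells with enzyme for no effect and buffer wells lacking enzyme for full effect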
* = called active by the depositor; i = inactive; x = no result given.

SMILES	hIAP activ	hIAP block	bIAP inhibitor	bIAP act	mIAP inh	mIAP activ	hIAP act confirm	others
COc1cccc(/C=N/Nc2nc(-c3cccnc3)nc3ccccc23)c1	0.421	57.9*	x	x	2.3	0.977	0.0
NC(=S)NNC(=O)COc1ccccc1O	2.15*	-114.6	x	x	33.0	0.67	-3.2
O=S(=O)(c1ccccc1)N(F)S(=O)(=O)c1ccccc1	0.978	2.2	x	x	6.5	0.935	x
O=C(NCC(=O)N1CCN(c2ncccn2)CC1)c1ccccc1OC(F)F	0.992	0.8	x	x	-7.1	1.07	x
CNc1nnc(-c2cc3ccccc3oc2=O)s1	0.267	73.3*	x	0.1	57.8*	0.422	33.1	mIAP inh confirm=66.4*
O=C(Nc1ccc(F)cc1)Nc1cc(S(=O)(=O)N2CCOCC2)ccc1N1CCCC1	1.08	-7.7	-63.2	1.6	-71.4	1.71	x
CCCCc1ccc(NC(=O)CSc2nc3ncccc3[nH]2)cc1	2.15*	-114.6	x	x	17.5	0.825	25.3
Cc1cc(/C=C2\SC(=S)NC2=O)c(C)n1-c1ccc(O)cc1	0.882	11.8	x	x	72.7*	0.273	x	mIAP inh confirm=70.8*
CCCOc1cc(N(CC)CC)ccc1/C=C(/C#N)c1nc2ccc(C)cc2[nH]1	0.631	36.9*	48.3	0.5	31.9	0.681	3.5
O=S(=O)(Nc1cccc(S(=O)(=O)N2CCCCC2)c1)c1ccc(Cl)s1	1.35	-35.1	x	x	6.7	0.933	x
O=C(CNC(=S)N(CCCN1CCOCC1)Cc1cccs1)NCc1ccccc1Cl	2.1*	-109.5	x	x	-0.7	1.01	14.5
COc1ccc(CCNC(=O)COC(=O)c2ccccn2)cc1	1.08	-7.6	x	x	-0.4	1	x
Cc1ccc(Nc2nnc(SC(C)C(=O)NCC3CCCO3)s2)cc1 (stereo unspecified)	1.02	-1.9	x	x	-13.4	1.13	x
Cc1ccc(NC(=S)NC2CCSc3ccccc32)cc1C (stereo unspecified)	1.35	-34.7	x	x	-374.7	4.75*	x	mIAP inh confirm=-171.5
CC(C)Cc1ccc(CN2CCC(n3nccc3NC(=O)C3CCCC3)CC2)cc1	3.32*	-231.6	x	x	-143.4	2.43*	5.0	mIAP inh confirm=-98.2
CCn1nc(C)c(CN2CCC(C(=O)Nc3cccc(-c4cccc(F)c4)c3)CC2)c1C	6.14*	i	x	x	-387.0	4.87*	50.7	mIAP inh confirm=-208.3
COc1cc(/C=C/C(O)=C/C(=O)/C=C/c2ccc(O)cc2)ccc1O	0.646	35.4*	x	x	52.6*	0.474	11.4	mIAP inh confirm=47.5*
O=C(O)c1ccccc1NS(=O)(=O)c1ccc2c3c(cccc13)C(=O)N2	0.852	14.8	5.1	0.9	8.1	0.919	x
C[C@@H](NC(=O)c1[nH]cnc1C(=O)Nc1nccs1)c1ccccc1	2.24*	-123.9	x	x	2.6	0.974	11.7
COc1cccc(NC(=S)NCCC(c2ccccc2)c2ccccc2)c1	0.902	9.8	-31.6	1.3	i	6.21*	x	mIAP inh confirm=-252.7
O=C(/C=C/c1cccs1)NC(=S)NNC(=O)c1ccccc1O	2.37*	-136.7	-34.5	1.3	30.5	0.695	27.9
COc1cc(/C=C2\CCC/C(=C\c3ccc(O)c(OC)c3)C2=O)ccc1O	0.656	34.4	x	x	30.5	0.695	x
Cc1cc(C)cc(NC(=O)NCc2c(-c3ccccc3)noc2C)c1	1.04	-3.7	x	x	-369.9	4.7*	x	mIAP inh confirm=-173.2
O=c1c(O[C@@H]2O[C@H](CO)[C@@H](O)[C@H](O)[C@H]2O)c(-c2ccc(O)c(O)c2)oc2cc(O)cc(O)c12	0.427	57.3*	16.0	0.8	54.9*	0.451	48.0	mIAP inh confirm=57.9*
Cn1c(CNC(=O)CNC(=O)c2ccccc2F)cc(=O)n(C)c1=O	0.919	8.1	x	x	3.3	0.967	x
SMILES	hIAP activ	hIAP block	bIAP inhibitor	bIAP act	mIAP inh	mIAP activ	hIAP act confirm	others
COc1cc(C(=O)N[C@H](C(=O)OCC(=O)NC2CCCCCC2)C(C)C)cc(OC)c1OC	0.935	6.5	x	x	-9.4	1.09	x
NC(=S)N/N=C/c1ccccc1O	1.65	-64.8	x	x	3.3	0.967	x
NNC(=O)Nc1cccc(C(F)(F)F)c1	0.985	1.5	-7.8	1.1	-1.2	1.01	x
Cc1ccc(NC(=O)NCC2CCN(Cc3cc(C)ccc3Cl)CC2)c(C)c1	1.49	-49.0	-9.1	1.1	-390.6	4.91*	x	mIAP inh confirm=-86.8
CCOC(=O)/C(=N/Nc1ccccc1)c1csc(Nc2ccccc2)n1	0.989	1.1	32.8	0.7	17.4	0.826	x
CC(C)NC(=O)Nc1cccc2c1O[C@H](CN(C)C(=O)NC1CCCCC1)[C@@H](C)CN([C@H](C)CO)C2=O	0.984	1.6	x	x	-9.9	1.1	x
Cc1cc(NS(=O)(=O)c2ccc(Nc3nc(-c4sc(N)nc4C)cs3)cc2)no1	0.997	0.3	-27.2	1.3	44.1*	0.559	x	mIAP inh confirm=59.4*
O=C(CCCc1ccccc1)Nc1ccnn1C1CCN(Cc2ccc(Cl)cc2)CC1	2.95*	-194.9	x	x	-149.8	2.5*	-1.9	mIAP inh confirm=-118.3
CN(C)Cc1c(-c2ccc(Cl)cc2)nc2ccc(Cl)cn12	0.815	18.5	-5.8	1.1	5.9	0.941	x
COc1cccc(N2CCN(CC(=O)Nc3ccc(S(=O)(=O)N4CCCCCC4)cc3)CC2)c1	0.763	23.7	x	x	1.0	0.99	x
CN(C)S(=O)(=O)c1ccc(C(=O)Nc2cc3c(cc2C(=O)O)OCCCO3)cc1	0.957	4.3	x	x	8.2	0.918	x
N#CC1=C(S)N(c2ccccc2)C(c2ccc(-c3ccc(Cl)c(Cl)c3)o2)NC1=O (stereo unspecified)	0.784	21.6	x	x	17.4	0.826	x
CC(C)=CCc1c(O)cc2c(c1O)C(=O)CC(c1ccccc1)O2 (stereo unspecified)	0.857	14.3	x	x	7.3	0.927	x
